Results published in ChEMBL document CHEMBL1240411, “Synthesis and evaluation of anti-Toxoplasma gondii and antimicrobial activities of thiosemicarbazides, 4-thiazolidinones and 1,3,4-thiadiazoles” (Eur J Med Chem, 2010).
Converted amounts (≈) assume the structure as drawn.

How the values were obtained:
Toxoplasma gondii [1] = test: Antimicrobial activity against tachyzoites of Toxoplasma gondii RH infected in Vero cells assessed as reduction of infected cells at 10 mM after 24 hrs relative to control; format: functional; design: scale not given: the % may be the effect or the level left
Procedure, shortened: (§1)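 T. gondii RH tachyzoites were taken from mouse intraperitoneal passage. Vero cells were infected at 10:1 parasite:host for 1 h, PBS-washed, then held 24 h at 37 °C in medium 199 + 5% FCS. Compound exposure was 24 h at 37 °C. Cells were Bouin-fixed, Giemsa-stained and light-microscopy scored (≥400 cells) for % infected cells. Student's t-test, P<0.05. 13 assays in triplicate.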

[2] = Cytotoxicity against african green monkey Vero cells after 24 hrs; format: cell-based; settings: chlorocebus sabaeus, read-out: LD50
Toxoplasma gondii [3] = test: Antimicrobial activity against tachyzoites of Toxoplasma gondii RH infected in Vero cells assessed as reduction of infected cells after 24 hrs; format: functional; settings: read-out: LD50 (the source's name)
Procedure, shortened: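 RH tachyzoites came from intraperitoneal passage in Swiss mice, harvested at 48 h. Vero cells were infected at a 10:1 parasite:host ratio for 1 h, washed with PBS and grown 24 h at 37 °C in medium 199 with 5% FCS. Compounds were then added at 0.1, 1 and 10 mM for 24 h. Cells were Bouin-fixed and Giemsa-stained, and at least 400 cells were counted by light microscopy. Mean ± SD, n = 3; Student's t-test.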

Toxoplasma gondii [4] = test: Antimicrobial activity against tachyzoites of Toxoplasma gondii RH infected in Vero cells assessed as reduction of infected cells at 0.1 mM after 24 hrs relative to control; format: functional; design: scale not given: the % may be the effect or the level left; procedure, shortened: as §1
Toxoplasma gondii [5] = test: Antimicrobial activity against tachyzoites of Toxoplasma gondii RH infected in Vero cells assessed as reduction of infected cells at 1 mM after 24 hrs relative to control; format: functional; design: scale not given: the % may be the effect or the level left; procedure, shortened: as §1
[6] = Cytotoxicity against african green monkey Vero cells infected with tachyzoites of Toxoplasma gondii RH after 24 hrs; format: cell-based; settings: chlorocebus sabaeus, read-out: LD50
Procedure, shortened: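 Vero cells were infected with RH tachyzoites (10:1, 1 h), washed and incubated 24 h. They were then exposed 24 h to compound over 0.01–10 mM, in triplicate. Viability was scored by trypan blue exclusion, and LD50 was obtained by non-linear regression.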

Staphylococcus aureus [7] = test: Antibacterial activity against Staphylococcus aureus UFPEDA 02 after 24 to 48 hrs by serial dilution method; format: functional
Bacillus subtilis [8] = test: Antibacterial activity against Bacillus subtilis UFPEDA 16 after 24 to 48 hrs by serial dilution method; format: functional
Bacillus subtilis [9] = test: Antibacterial activity against Bacillus subtilis UFPEDA 16 by disc diffusion method; format: functional
Procedure, shortened: (§2)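 Disc diffusion: discs holding known amounts of agent were laid on agar seeded with a standardized microbial suspension. DMSO discs (CH₂Cl₂ for ketoconazole tests) served as negative controls. Read-out was mean zone of inhibition (mm). Run in triplicate, repeated if results differed.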

Staphylococcus aureus [10] = test: Antibacterial activity against Staphylococcus aureus UFPEDA 02 by disc diffusion method; format: functional; procedure, shortened: as §2
Candida [11] = test: Antifungal activity against Candida sp. UFPEDA 2224 after 24 to 48 hrs by serial dilution method; format: functional
Procedure, shortened: (§3)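 Only compounds giving a disc-diffusion mean inhibition zone of at least 18 mm were carried to MIC. Nistatin and ketoconazole served as antifungal references.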

Candida albicans [12] = test: Antifungal activity against Candida albicans UFPEDA 1007 after 24 to 48 hrs by serial dilution method; format: functional; procedure, shortened: as §3
Candida [13] = test: Antifungal activity against Candida sp. UFPEDA 2224 by disc diffusion method; format: functional; procedure, shortened: as §2
Candida albicans [14] = test: Antifungal activity against Candida albicans UFPEDA 1007 by disc diffusion method; format: functional; procedure, shortened: as §2
Escherichia coli [15] = test: Antibacterial activity against Escherichia coli UFPEDA 224 by disc diffusion method; format: functional; procedure, shortened: as §2
[16] = tested on: Mycolicibacterium smegmatis; test: Antibacterial activity against Mycobacterium smegmatis UFPEDA 71 after 24 to 48 hrs by serial dilution method; format: functional
[17] = tested on: Mycolicibacterium smegmatis; test: Antibacterial activity against Mycobacterium smegmatis UFPEDA 71 by disc diffusion method; format: functional; procedure, shortened: as §2
Escherichia coli [18] = test: Antibacterial activity against Escherichia coli UFPEDA 224 after 24 to 48 hrs by serial dilution method; format: functional
Aspergillus niger [19] = test: Antifungal activity against Aspergillus niger UFPEDA 2003 by disc diffusion method; format: functional; procedure, shortened: as §2
Aspergillus niger [20] = test: Antifungal activity against Aspergillus niger UFPEDA 2003 after 24 to 48 hrs by serial dilution method; format: functional; procedure, shortened: as §3

Molecule: NC(=O)NO [HYDROXYUREA]
- Activity (Toxoplasma gondii [1]): 1%
- CC50 at 24 h [2]: > 10000 µM
- LC50 (Toxoplasma gondii [3]): 500 µM
- Activity (Toxoplasma gondii [4]): 53%
- Activity (Toxoplasma gondii [5]): 4%
- CC50 at 24 h [6]: > 10000 µM

Molecule: COc1ccc(N2C(=O)C(CC(=O)O)S/C2=N\NC(=O)c2nc[nH]c2C)cc1 (stereo not drawn)
- Activity (Toxoplasma gondii [1]): 0%
- CC50 at 24 h [2]: 5000 µM
- LC50 (Toxoplasma gondii [3]): 500 µM
- Activity (Toxoplasma gondii [4]): 73%
- Activity (Toxoplasma gondii [5]): 17%
- CC50 at 24 h [6]: 1000 µM

Molecule: Nc1ccc(S(=O)(=O)Nc2ncccn2)cc1 [SULFADIAZINE]
- Activity (Toxoplasma gondii [1]): 36%
- CC50 at 24 h [2]: > 10000 µM
- LC50 (Toxoplasma gondii [3]): 6000 µM
- Activity (Toxoplasma gondii [4]): 64%
- Activity (Toxoplasma gondii [5]): 48%
- CC50 at 24 h [6]: > 10000 µM

Molecule: Cc1[nH]cnc1C(=O)NNC(=S)Nc1ccccc1
- Activity (Toxoplasma gondii [1]): 0%
- CC50 at 24 h [2]: 1000 µM
- LC50 (Toxoplasma gondii [3]): 50 µM
- Activity (Toxoplasma gondii [4]): 18%
- MIC (Staphylococcus aureus [7]): 190 µg/mL (≈ 690 µM)
- MIC (Bacillus subtilis [8]): 140 µg/mL (≈ 508 µM)
- inhibition zone (IZ) (Bacillus subtilis [9]): 27 mm
- Activity (Toxoplasma gondii [5]): 6%
- CC50 at 24 h [6]: 50 µM
- inhibition zone (IZ) (Staphylococcus aureus [10]): 18 mm

Molecule: Cc1[nH]cnc1-c1nnc(Nc2ccccc2)s1
- Activity (Toxoplasma gondii [1]): 0.36%
- CC50 at 24 h [2]: > 10000 µM
- LC50 (Toxoplasma gondii [3]): 50 µM
- Activity (Toxoplasma gondii [4]): 13%
- Activity (Toxoplasma gondii [5]): 10%
- CC50 at 24 h [6]: 600 µM

Molecule: O=C(N[C@H](CO)[C@H](O)c1ccc([N+](=O)[O-])cc1)C(Cl)Cl [CHLORAMPHENICOL]
- MIC (Staphylococcus aureus [7]): 35 µg/mL (≈ 108 µM)
- MIC (Bacillus subtilis [8]): 30 µg/mL (≈ 92.8 µM)

Molecule: Cc1[nH]cnc1C(=O)N/N=C1\SC(CC(=O)O)C(=O)N1c1ccc(Cl)cc1 (stereo not drawn)
- Activity (Toxoplasma gondii [1]): 0.19%
- CC50 at 24 h [2]: > 10000 µM
- LC50 (Toxoplasma gondii [3]): 1500 µM
- MIC (Candida [11]): 300 µg/mL (≈ 736 µM)
- MIC (Candida albicans [12]): 280 µg/mL (≈ 687 µM)
- Activity (Toxoplasma gondii [4]): 63%
- inhibition zone (IZ) (Candida [13]): 20 mm
- inhibition zone (IZ) (Candida albicans [14]): 20 mm
- Activity (Toxoplasma gondii [5]): 51%
- CC50 at 24 h [6]: 1000 µM

Molecule: Cc1[nH]cnc1C(=O)NNC(=S)Nc1ccc(F)cc1
- Activity (Toxoplasma gondii [1]): 0%
- CC50 at 24 h [2]: 10000 µM
- LC50 (Toxoplasma gondii [3]): 50 µM
- Activity (Toxoplasma gondii [4]): 14%
- MIC (Staphylococcus aureus [7]): 190 µg/mL (≈ 648 µM)
- MIC (Bacillus subtilis [8]): 130 µg/mL (≈ 443 µM)
- inhibition zone (IZ) (Escherichia coli [15]): 21 mm
- inhibition zone (IZ) (Bacillus subtilis [9]): 28 mm
- MIC [16]: 160 µg/mL (≈ 545 µM)
- inhibition zone (IZ) [17]: 20 mm
- Activity (Toxoplasma gondii [5]): 8%
- CC50 at 24 h [6]: 60 µM
- MIC (Escherichia coli [18]): 250 µg/mL (≈ 852 µM)
- inhibition zone (IZ) (Staphylococcus aureus [10]): 20 mm

Molecule: Cc1[nH]cnc1-c1nnc(Nc2ccc(Cl)cc2)s1
- Activity (Toxoplasma gondii [1]): 1%
- CC50 at 24 h [2]: > 10000 µM
- LC50 (Toxoplasma gondii [3]): 50 µM
- Activity (Toxoplasma gondii [4]): 12%
- Activity (Toxoplasma gondii [5]): 8%
- CC50 at 24 h [6]: 80 µM

Molecule: Cc1[nH]cnc1C(=O)NNC(=S)Nc1ccc(Cl)cc1
- Activity (Toxoplasma gondii [1]): 1%
- CC50 at 24 h [2]: > 10000 µM
- LC50 (Toxoplasma gondii [3]): 60 µM
- Activity (Toxoplasma gondii [4]): 11%
- MIC (Staphylococcus aureus [7]): 190 µg/mL (≈ 613 µM)
- MIC (Bacillus subtilis [8]): 130 µg/mL (≈ 420 µM)
- inhibition zone (IZ) (Bacillus subtilis [9]): 29 mm
- MIC [16]: 150 µg/mL (≈ 484 µM)
- inhibition zone (IZ) [17]: 21 mm
- Activity (Toxoplasma gondii [5]): 8%
- CC50 at 24 h [6]: 60 µM
- inhibition zone (IZ) (Staphylococcus aureus [10]): 25 mm

Molecule: Cc1[nH]cnc1C(=O)N/N=C1\SC(CC(=O)O)C(=O)N1c1ccc(F)cc1 (stereo not drawn)
- Activity (Toxoplasma gondii [1]): 0%
- CC50 at 24 h [2]: 5000 µM
- LC50 (Toxoplasma gondii [3]): 100 µM
- inhibition zone (IZ) (Aspergillus niger [19]): 18 mm
- Activity (Toxoplasma gondii [4]): 59%
- Activity (Toxoplasma gondii [5]): 22%
- CC50 at 24 h [6]: 1000 µM

Molecule: Cc1[nH]cnc1-c1nnc(Nc2ccc(F)cc2)s1
- Activity (Toxoplasma gondii [1]): 3%
- CC50 at 24 h [2]: > 10000 µM
- LC50 (Toxoplasma gondii [3]): 50 µM
- Activity (Toxoplasma gondii [4]): 22%
- Activity (Toxoplasma gondii [5]): 6%
- CC50 at 24 h [6]: 70 µM

Molecule: Cc1[nH]cnc1C(=O)N/N=C1\SC(CC(=O)O)C(=O)N1c1ccccc1 (stereo not drawn)
- Activity (Toxoplasma gondii [1]): 0%
- CC50 at 24 h [2]: 5000 µM
- LC50 (Toxoplasma gondii [3]): 1500 µM
- Activity (Toxoplasma gondii [4]): 69%
- MIC (Staphylococcus aureus [7]): 250 µg/mL (≈ 670 µM)
- MIC (Bacillus subtilis [8]): 270 µg/mL (≈ 723 µM)
- inhibition zone (IZ) (Bacillus subtilis [9]): 27 mm
- Activity (Toxoplasma gondii [5]): 42%
- CC50 at 24 h [6]: 5000 µM
- inhibition zone (IZ) (Staphylococcus aureus [10]): 19 mm

Molecule: COc1ccc(NC(=S)NNC(=O)c2nc[nH]c2C)cc1
- Activity (Toxoplasma gondii [1]): 0%
- CC50 at 24 h [2]: 1000 µM
- LC50 (Toxoplasma gondii [3]): 60 µM
- Activity (Toxoplasma gondii [4]): 22%
- MIC (Staphylococcus aureus [7]): 210 µg/mL (≈ 688 µM)
- MIC (Bacillus subtilis [8]): 160 µg/mL (≈ 524 µM)
- inhibition zone (IZ) (Bacillus subtilis [9]): 22 mm
- Activity (Toxoplasma gondii [5]): 12%
- CC50 at 24 h [6]: 70 µM
- inhibition zone (IZ) (Staphylococcus aureus [10]): 19 mm

Molecule: CO[C@H]1/C=C/O[C@@]2(C)Oc3c(C)c(O)c4c(O)c(c(/C=N/N5CCN(C)CC5)c(O)c4c3C2=O)NC(=O)/C(C)=C\C=C\[C@H](C)[C@H](O)[C@@H](C)[C@@H](O)[C@@H](C)[C@H](OC(C)=O)[C@@H]1C [RIFAMPIN]
- MIC [16]: 55 µg/mL (≈ 66.8 µM)

Molecule: NYSTATIN
- MIC (Aspergillus niger [20]): 50 µg/mL
- MIC (Candida [11]): 50 µg/mL
- MIC (Candida albicans [12]): 50 µg/mL

Molecule: COc1ccc(Nc2nnc(-c3nc[nH]c3C)s2)cc1
- Activity (Toxoplasma gondii [1]): 0%
- CC50 at 24 h [2]: > 10000 µM
- LC50 (Toxoplasma gondii [3]): 50 µM
- Activity (Toxoplasma gondii [4]): 28%
- Activity (Toxoplasma gondii [5]): 14%
- CC50 at 24 h [6]: 100 µM

Molecule: CC(=O)N1CCN(c2ccc(OCC3COC(Cn4ccnc4)(c4ccc(Cl)cc4Cl)O3)cc2)CC1 (stereo not drawn) [KETOCONAZOLE]
- MIC (Candida [11]): 40 µg/mL (≈ 75.3 µM)
- MIC (Candida albicans [12]): 25 µg/mL (≈ 47 µM)
